Assay results published in ChEMBL document CHEMBL1914324, “Discovery of novel spirocyclic inhibitors of fatty acid amide hydrolase (FAAH). Part 2. Discovery of 7-azaspiro[3.5]nonane urea PF-04862853, an orally efficacious inhibitor of fatty acid amide hydrolase (FAAH) for pain” (Bioorg Med Chem Lett, 2011).
Active and inactive are the calls of the source. The calls are words filed in the database; no cut-off is given here.

What was measured:
[1] = target: T1, Fatty-acid amide hydrolase 1 (Rattus norvegicus) (UniProt P97612); experiment: Ratio of Kinact to Ki for rat FAAH activity
T1 sequence (whole entry): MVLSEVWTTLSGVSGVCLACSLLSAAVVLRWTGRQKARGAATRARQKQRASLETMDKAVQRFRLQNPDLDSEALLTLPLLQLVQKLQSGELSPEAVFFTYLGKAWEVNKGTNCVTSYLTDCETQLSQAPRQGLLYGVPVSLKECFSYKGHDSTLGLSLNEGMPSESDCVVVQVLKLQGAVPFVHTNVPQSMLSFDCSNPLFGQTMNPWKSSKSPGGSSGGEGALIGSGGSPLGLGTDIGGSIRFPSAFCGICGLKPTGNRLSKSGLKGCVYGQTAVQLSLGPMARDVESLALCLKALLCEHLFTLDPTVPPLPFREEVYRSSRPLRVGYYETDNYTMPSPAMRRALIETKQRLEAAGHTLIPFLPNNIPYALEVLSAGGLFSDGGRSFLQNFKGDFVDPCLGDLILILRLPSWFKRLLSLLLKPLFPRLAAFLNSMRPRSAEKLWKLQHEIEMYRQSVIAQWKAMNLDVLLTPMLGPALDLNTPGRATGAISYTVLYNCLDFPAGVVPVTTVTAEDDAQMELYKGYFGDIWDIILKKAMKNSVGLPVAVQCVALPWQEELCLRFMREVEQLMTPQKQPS
Summary of the method: (§1)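 kinact/Ki determined against human and rat FAAH. Each value is the average of at least two independent determinations.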

[2] = target: T2, Fatty-acid amide hydrolase 1 (Homo sapiens) (UniProt O00519); experiment: Ratio of Kinact to Ki for human FAAH activity; summary of the method: as §1
T2 sequence (whole entry): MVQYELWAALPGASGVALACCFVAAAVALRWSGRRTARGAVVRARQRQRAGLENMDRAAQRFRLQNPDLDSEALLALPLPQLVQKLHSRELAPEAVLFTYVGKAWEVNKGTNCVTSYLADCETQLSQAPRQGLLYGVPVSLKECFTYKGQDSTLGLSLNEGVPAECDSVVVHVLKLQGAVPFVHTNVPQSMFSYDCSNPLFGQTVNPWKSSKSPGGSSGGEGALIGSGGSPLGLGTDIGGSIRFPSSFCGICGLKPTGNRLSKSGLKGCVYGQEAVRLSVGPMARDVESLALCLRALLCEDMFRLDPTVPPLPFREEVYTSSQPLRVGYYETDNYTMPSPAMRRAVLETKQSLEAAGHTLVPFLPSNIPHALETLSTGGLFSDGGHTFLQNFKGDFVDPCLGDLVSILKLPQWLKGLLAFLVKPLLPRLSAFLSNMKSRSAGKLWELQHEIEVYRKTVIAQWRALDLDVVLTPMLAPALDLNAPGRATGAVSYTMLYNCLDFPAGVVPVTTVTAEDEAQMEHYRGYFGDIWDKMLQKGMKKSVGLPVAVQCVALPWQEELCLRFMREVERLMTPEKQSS

[3] = Inhibition of cytochrome P450; type: ADME
[4] = target: Voltage-gated inwardly rectifying potassium channel KCNH2 (Homo sapiens, UniProt Q12809); experiment: Displacement of dofetilide from ERG
[5] = target: T2, Fatty-acid amide hydrolase 1 (Homo sapiens); experiment: Inhibition of FAAH in human brain membrane using rhodamine-tagged fluorophosphonate probe at 100 uM by competitive activity-based protein profiling method; type: cell membranes
Summary of the method: (§2)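 Competitive activity-based protein profiling against >200 human serine hydrolases, FAAH included. Compound tested at 100 µM in human brain membrane and soluble liver proteomes. Residual hydrolase activity labelled with a rhodamine-tagged fluorophosphonate probe.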

[6] = target: T2, Fatty-acid amide hydrolase 1 (Homo sapiens); experiment: Inhibition of FAAH in human liver proteomes using rhodamine-tagged fluorophosphonate probe at 100 uM by competitive activity-based protein profiling method; summary of the method: as §2
Rattus norvegicus = experiment: Inhibition of FAAH in rat CFA model at 3 mg/kg, po after 3 hrs; type: functional; conditions: for minimal effective dose: read-out: MED

Voltage-gated inwardly rectifying potassium channel KCNH2, sequence (Q12809 whole entry): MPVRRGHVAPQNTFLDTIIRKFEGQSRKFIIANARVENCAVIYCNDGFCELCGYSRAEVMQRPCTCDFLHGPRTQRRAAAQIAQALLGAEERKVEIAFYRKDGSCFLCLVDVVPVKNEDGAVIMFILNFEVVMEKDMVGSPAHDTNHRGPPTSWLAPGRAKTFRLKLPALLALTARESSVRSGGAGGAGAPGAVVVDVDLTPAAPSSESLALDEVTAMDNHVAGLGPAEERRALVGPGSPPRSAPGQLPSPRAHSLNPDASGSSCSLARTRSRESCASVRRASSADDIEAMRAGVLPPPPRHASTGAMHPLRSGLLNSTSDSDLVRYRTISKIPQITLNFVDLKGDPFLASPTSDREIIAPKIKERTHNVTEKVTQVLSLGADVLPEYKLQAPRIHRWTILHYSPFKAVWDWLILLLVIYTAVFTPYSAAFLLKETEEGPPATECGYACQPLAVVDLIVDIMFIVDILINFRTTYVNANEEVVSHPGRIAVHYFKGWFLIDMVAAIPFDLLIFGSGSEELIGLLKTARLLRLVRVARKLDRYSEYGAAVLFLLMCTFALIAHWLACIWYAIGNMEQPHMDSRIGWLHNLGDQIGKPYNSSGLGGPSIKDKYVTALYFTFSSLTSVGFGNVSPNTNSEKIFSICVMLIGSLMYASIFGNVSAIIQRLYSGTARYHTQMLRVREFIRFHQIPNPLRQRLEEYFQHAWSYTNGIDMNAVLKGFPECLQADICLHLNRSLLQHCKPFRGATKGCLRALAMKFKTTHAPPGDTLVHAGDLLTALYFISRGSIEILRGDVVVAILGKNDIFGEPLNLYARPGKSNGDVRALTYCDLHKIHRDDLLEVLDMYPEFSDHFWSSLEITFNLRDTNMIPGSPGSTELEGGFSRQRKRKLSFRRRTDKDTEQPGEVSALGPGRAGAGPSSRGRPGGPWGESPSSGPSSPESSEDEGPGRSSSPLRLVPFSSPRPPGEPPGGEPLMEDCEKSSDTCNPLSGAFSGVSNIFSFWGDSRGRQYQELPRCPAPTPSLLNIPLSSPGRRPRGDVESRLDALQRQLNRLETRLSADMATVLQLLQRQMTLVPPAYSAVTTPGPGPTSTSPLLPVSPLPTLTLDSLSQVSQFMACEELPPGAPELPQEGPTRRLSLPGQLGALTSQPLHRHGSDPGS

| Ratio [1] [M⁻¹ s⁻¹] | Ratio [2] [M⁻¹ s⁻¹] | Compound | also measured |
| --- | --- | --- | --- |
| 1560 | 2390 | Cc1noc(NC(=O)N2CCC3(CC2)CC(c2cccc(Cl)c2)CO3)c1C (stereo in doubt; form 1) |  |
| 348 | 245 | Cc1noc(NC(=O)N2CCC3(CC2)CC(c2ccc(C(F)(F)F)cc2)C3)c1C |  |
| 679 | 2080 | Cc1noc(NC(=O)N2CCC3(CC2)CC(c2ccccc2)C3)c1C |  |
| 2670 | 2040 | Cc1noc(NC(=O)N2CCC3(CC2)CC(c2cccc(Cl)c2)CO3)c1C (racemic) |  |
| 4560 | 7110 | Cn1nnnc1NC(=O)N1CCC2(CC1)CC(c1cccc(OC(F)(F)F)c1)CO2 (configuration not stated) | inhibition (INH) [3]: Not Active; inhibition (INH) [4]: Not Active; inhibition [5]: Active; inhibition [6]: Active; activity call (active/not active) (Rattus norvegicus): Active; minimal effective dose (Rattus norvegicus): 0.1 mg/kg |
| 461 | 162 | Cc1noc(NC(=O)N2CCC3(CC2)CC(c2ccc(OC(F)(F)F)cc2)CO3)c1C (racemic) |  |
| 2160 | 4600 | Cn1nnnc1NC(=O)N1CCC2(CC1)CC(c1cccc(C(F)(F)F)c1)CO2 (stereo in doubt; form 1) [listing 1 of 2 here] | inhibition [5]: Active; inhibition [6]: Active; activity call (active/not active) (Rattus norvegicus): Active |
| 3110 | 1800 | Cc1noc(NC(=O)N2CCC3(CC2)CC(c2cccc(OC(F)(F)F)c2)CO3)c1C (racemic) |  |
| 3860 | 2830 | Cc1noc(NC(=O)N2CCC3(CC2)CC(c2cccc(OC(F)(F)F)c2)C3)c1C | inhibition (INH) [3]: Not Active; inhibition (INH) [4]: Not Active; inhibition [5]: Active; inhibition [6]: Active; activity call (active/not active) (Rattus norvegicus): Active; minimal effective dose (Rattus norvegicus): 1 mg/kg |
| 229 | 353 | Cc1noc(NC(=O)N2CCC3(CC2)CC(c2ccc(OC(F)(F)F)cc2)C3)c1C |  |
|  | 113 | Cc1cc(NC(=O)N2CCC3(CC2)CC(c2cccc(OC(F)(F)F)c2)C3)on1 |  |
| 34.2 | 64 | Cc1onc(NC(=O)N2CCC3(CC2)CC(c2cccc(OC(F)(F)F)c2)C3)c1C |  |
| 4360 | 2430 | Cc1noc(NC(=O)N2CCC3(CC2)CC(c2ccc(Cl)c(Cl)c2)CO3)c1C (racemic) |  |
| 265 | 2640 | COc1ccccc1C1CC2(CCN(C(=O)Nc3onc(C)c3C)CC2)C1 |  |
| 1340 | 5670 | CCc1cccc(C2CC3(CCN(C(=O)Nc4onc(C)c4C)CC3)C2)c1 | inhibition (INH) [3]: Not Active; inhibition (INH) [4]: Not Active; inhibition [5]: Active; inhibition [6]: Active; activity call (active/not active) (Rattus norvegicus): inactive |
| 315 | 461 | Cc1noc(NC(=O)N2CCC3(CC2)CC(c2ccccc2)CO3)c1C (racemic) |  |
|  | 338 | CCc1c(C)noc1NC(=O)N1CCC2(CC1)CC(c1cccc(OC(F)(F)F)c1)C2 |  |
| 585 | 1760 | COc1ccc(C2CC3(CCN(C(=O)Nc4onc(C)c4C)CC3)C2)cc1 |  |
| 741 | 2190 | COc1cccc(C2CC3(CCN(C(=O)Nc4onc(C)c4C)CC3)C2)c1 |  |
| 564 | 839 | Cc1noc(NC(=O)N2CCC3(CC2)CC(c2ccccc2OC(F)(F)F)C3)c1C |  |
| 5750 | 12400 | Cn1nnnc1NC(=O)N1CCC2(CC1)CC(c1cccc(C(F)(F)F)c1)C2 | inhibition (INH) [3]: Not Active; inhibition (INH) [4]: Not Active; inhibition [5]: Active; inhibition [6]: Active; activity call (active/not active) (Rattus norvegicus): Active; minimal effective dose (Rattus norvegicus): 1 mg/kg |
| 1660 | 1650 | CCc1noc(NC(=O)N2CCC3(CC2)CC(c2cccc(OC(F)(F)F)c2)C3)c1C |  |

| Ratio [1] [M⁻¹ s⁻¹] | Ratio [2] [M⁻¹ s⁻¹] | Compound | also measured |
| --- | --- | --- | --- |
|  |  | Cn1nnnc1NC(=O)N1CCC2(CC1)CC(c1cccc(C(F)(F)F)c1)CO2 (stereo in doubt; form 1) [listing 2 of 2 here] | inhibition (INH) [3]: Not Active; inhibition (INH) [4]: Not Active; minimal effective dose (Rattus norvegicus): 1 mg/kg |
|  | 1140 | Cc1noc(NC(=O)N2CCC3(CC2)CC(c2ccccc2C(F)(F)F)C3)c1C |  |
| 9460 |  | Cc1noc(NC(=O)N2CCC3(CC2)CC(c2cccc(Oc4ccc(C(F)(F)F)cn4)c2)C3)c1C |  |
| 26.1 | 43.2 | Cc1noc(NC(=O)N2CCC3(CC2)CC(c2ccc(C#N)cc2)CO3)c1C (racemic) |  |
| 2070 | 2030 | Cc1noc(NC(=O)N2CCC3(CC2)CC(c2ccc(Cl)cc2)C3)c1C |  |
| 152 | 165 | Cn1nnc(NC(=O)N2CCC3(CC2)CC(c2cccc(OC(F)(F)F)c2)C3)n1 |  |
| 3950 | 1580 | Cc1noc(NC(=O)N2CCC3(CC2)CC(c2ccc(F)c(Cl)c2)CO3)c1C (racemic) |  |
| 999 | 243 | Cc1noc(NC(=O)N2CCC3(CC2)CC(c2cccc(C#N)c2)CO3)c1C (racemic) |  |
| 3690 | 3060 | Cc1noc(NC(=O)N2CCC3(CC2)CC(c2cccc(C(F)(F)F)c2)C3)c1C |  |
| 3830 | 2590 | Cc1noc(NC(=O)N2CCC3(CC2)CC(c2cccc(Cl)c2)CO3)c1C (stereo in doubt; form 2) |  |
| 4570 | 13200 | Cn1nnnc1NC(=O)N1CCC2(CC1)CC(c1cccc(OC(F)(F)F)c1)C2 | inhibition (INH) [3]: Not Active; inhibition (INH) [4]: Not Active; inhibition [5]: Active; inhibition [6]: Active; activity call (active/not active) (Rattus norvegicus): Active; minimal effective dose (Rattus norvegicus): 0.1 mg/kg |
| 714 | 481 | Cc1noc(NC(=O)N2CCC3(CC2)CC(c2ccc(C(F)(F)F)cc2)CO3)c1C (racemic) |  |
| 1620 | 2870 | Cc1cccc(C2CC3(CCN(C(=O)Nc4onc(C)c4C)CC3)C2)c1 |  |
| 2110 | 3760 | Cn1nnnc1NC(=O)N1CCC2(CC1)CC(c1cccc(C(F)(F)F)c1)CO2 (stereo in doubt; form 2) |  |
| 3420 | 6940 | CCn1nnnc1NC(=O)N1CCC2(CC1)CC(c1cccc(OC(F)(F)F)c1)C2 |  |
| 3560 | 3940 | Cc1noc(NC(=O)N2CCC3(CC2)CC(c2cccc(Cl)c2)C3)c1C | inhibition (INH) [3]: Not Active; inhibition (INH) [4]: Not Active; inhibition [5]: Active; inhibition [6]: Active; activity call (active/not active) (Rattus norvegicus): Active; minimal effective dose (Rattus norvegicus): 1 mg/kg |
| 5940 | 16300 | Cn1nnnc1NC(=O)N1CCC2(CC1)CC(c1ccc(F)c(Cl)c1)C2 |  |
| 2680 | 1330 | Cc1noc(NC(=O)N2CCC3(CC2)CC(c2cccc(C(F)(F)F)c2)CO3)c1C (racemic) |  |
|  | < 10 | Cn1ncnc1NC(=O)N1CCC2(CC1)CC(c1cccc(OC(F)(F)F)c1)C2 |  |
| 3470 | 4550 | Cc1noc(NC(=O)N2CCC3(CC2)CC(c2ccc(Cl)c(Cl)c2)C3)c1C |  |
| 2460 | 1530 | Cc1nnc(NC(=O)N2CCC3(CC2)CC(c2cccc(OC(F)(F)F)c2)C3)o1 |  |
| 1970 | 5600 | Cn1nnnc1NC(=O)N1CCC2(CC1)CC(c1cccc(Cl)c1)CO2 (configuration not stated) |  |
